In ChEMBL document CHEMBL1141612, “Glyconanobiotics: Novel carbohydrated nanoparticle antibiotics for MRSA and Bacillus anthracis” (2008):
In brackets after ≈: the same amount, converted by molar mass.

What was measured:
Format in all cases: functional
[1] = test system: Staphylococcus aureus; test: Antibacterial activity against Staphylococcus aureus ATCC 25923 after 24 hrs by broth dilution MIC assay; details: ATCC 25923, 24 h
Method in brief: (§1)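 Broth serial dilution. For nanoparticle emulsions, the drug content is assumed equal to the amount used in the polymerization, expressed as µg drug per mL of undiluted emulsion.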

[2] = test system: Bacillus anthracis; test: Antibacterial activity against Bacillus anthracis after 24 hrs by broth dilution MIC assay; method in brief: as §1
[3] = test system: Staphylococcus aureus; test: Antibacterial activity against methicillin-resistant Staphylococcus aureus ATCC 43300 after 24 hrs by broth dilution MIC assay; details: ATCC 43300, 24 h; method in brief: as §1

Row | Structure (SMILES) | MIC [1] [µg/mL] | MIC [2] [µg/mL] | MIC [3] [µg/mL]
1 | C=CC(=O)O[C@@H]1[C@@H]2OC(C)(C)O[C@@H]2O[C@@H]1C(COC(C)=O)OC(=O)CCC(=O)N[C@@H]1C(=O)N2C1SC(C)(C)[C@@H]2C(=O)O (stereo partly specified) | > 256 | > 256 | > 256
2 | C=CC(=O)O[C@@H]1[C@@H]2OC(C)(C)O[C@@H]2O[C@@H]1C(COC(C)=O)OC(=O)CCC(=O)N1CCN(c2cc3c(cc2F)c(=O)c(C(=O)O)cn3C2CC2)CC1 (stereo partly specified) [CIPROFLOXACIN ACRYLATE] | 32 (≈ 43.9 µM) | 16 (≈ 21.9 µM) | 32 (≈ 43.9 µM)
3 | C=CC(=O)O[C@@H]1[C@H]2OC(C)(C)O[C@H]2O[C@@H]1C(COC(=O)CCC(=O)O[C@H]1C(=O)N(SC(C)CC)[C@H]1c1ccccc1Cl)OC(=O)CCC(=O)O[C@H]1C(=O)N(SC(C)CC)[C@H]1c1ccccc1Cl (stereo partly specified) [LACTAM MONOMER] | 128 (≈ 127 µM) | 64 (≈ 63.4 µM) | 128 (≈ 127 µM)
4 | CC1(C)S[C@@H]2[C@H](NC(=O)Cc3ccccc3)C(=O)N2[C@H]1C(=O)O [PENICILLIN G] | 0.012 (≈ 0.0359 µM) |  | 16 (≈ 47.8 µM)
